# Compound activity from PubChem BioAssay.
# SIAE primary: inhibitors of human sialic acid acetylesterase SIAE; Q9HAT2; SIAE FP-Rh probe binding, fluorescence polarization; inhibition, % at 9.66 µM; 0.69% of 370,000 active;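 active = inhibition above a cutoff: mean of compounds within the control limits plus 3 SD of those, cut at about 17% in these data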
# TDP2 absorb: TDP2 (human) inhibition, absorbance primary screen; recombinant TDP2, T5PNP hydrolysis, p-nitrophenol absorbance 415 nm; inhibition, % at 12.8 µM; 0.34% of 370,000 active; AID 720702;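 active = inhibition above the mean of all tested compounds plus 3 SD, set per campaign, cut at about 25% in these data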
#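 System – recombinant human TDP2 · Quantity – TDP2 enzyme at 120 nM final · Doses – single concentration, 12.8 µM nominal, with 1% DMSO · Incubation – 2 h at 37 °C · Measured by – epi absorbance of p-nitrophenol freed from T5PNP by hydrolysis · Read-out – % inhibition relative to enzyme-containing and enzyme-free wells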
# MBD2 inh: inhibitors of human MBD2 binding to methylated oligonucleotide | 0.31% of 370,000 active | AID 686964 | Q9UBB5 | TR-FRET | inhibition, % at 4.4 µM; in the data active = inhibition above about 13%
# LEDGF integ inh: blocks HIV-1 LEDGF/p75-dependent DNA integration | inhibition, % at 3.7 µM | 0.64% of 370,000 active | TR-FRET IN-LEDGF/p75 DNA integration, Eu/Cy5 | AID 743269;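 active = inhibition above the screen-wide mean plus 3 SD, cut at about 13% in these data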;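 note: signal is the Cy5 over europium emission ratio at 671 and 618 nm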
# PRMT1 inh: PRMT1 (human) inhibition, primary screen; AID 652257; Q99873; 1.3% of 370,000 active; recombinant PRMT1, activity-based probe fluorescence polarization; inhibition, % at 2.79 µM;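 active = inhibition above about 21% made by adding two undisclosed values, limit read from the data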
# UHRF1 MBD2 ctr: UHRF1 methyl-DNA binding inhibition | UHRF1 binding to methylated oligo, TR-FRET | AID 687016 | Q96T88 | inhibition, % at 4.4 µM | 0.75% of 370,000 active; in the data active = inhibition above about 21%;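 note: UHRF1 SRA domain binding a hemimethylated CpG hairpin DNA probe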
# PRMT1 inh conf: PRMT1 (human) inhibition, FP confirmation | AID 687036 | 42% of 3,300 active | inhibition, % at 2.79 µM | shares compounds with PRMT1 inh | recombinant His-PRMT1, activity-based probe fluorescence polarization;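 active = mean inhibition across replicates above the hit cutoff derived for the earlier primary screen, cut at about 22% in these data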
# Numbers stand for hits; – = inactive; · = no result given; ! = repeats disagree. Compounds with a hit are over-represented: about 3.3% of the library has one in this group of screens.
SMILES,SIAE primary,TDP2 absorb,MBD2 inh,LEDGF integ inh,PRMT1 inh,UHRF1 MBD2 ctr,PRMT1 inh conf
CCCCNC(=O)C1(C(=O)c2ccc(OC)cc2)CC(C(=O)OCC)=NO1 (stereo not given),–,–,–,–,–,–,·
O=C(COC(=O)c1cc(-c2ccc(Cl)s2)nc2ccccc12)NCc1ccco1,–,–,–,–,30,–,–
COC(CNC(=O)[C@H](Cc1ccccc1)NC1(C(=O)NC2CCCCC2)CCC1)OC,–,–,–,–,–,–,·
CCN1CCN(C(=S)c2ccc(Br)cc2)CC1,–,–,–,–,36.1,–,34.7
c1cc2c(cc1NC1CCCCCC1)OCO2,–,–,–,–,34.7,–,31.8
CC(=O)c1cccc(S(=O)(=O)NC2CCSc3ccccc32)c1 (stereo not given),–,–,–,–,31,–,–
CN(C)CCN(C(=O)c1ccc(S(=O)(=O)N2CCc3ccccc32)cc1)c1nc2ccc(F)cc2s1,–,–,–,–,50,–,–
COCCn1c(C)cc(C(=O)COC(=O)c2cccc(O)c2)c1C,–,–,–,–,–,–,·
S=C1SCN(Cc2ccccn2)CN1Cc1ccco1,–,–,–,–,30,–,–
N#CCC[C@H]1CC[C@]2(CCCN(C(=O)c3ccco3)C2)O1,–,–,–,–,–,–,·
COC(=O)C1CN(Cc2cn(Cc3ccc(Cl)cc3)nn2)CCS(=O)(=O)N1Cc1ccc(C)cc1 (stereo not given),–,–,–,–,–,–,·
Cc1cc(=O)oc2cc(OCC(=O)OCC(=O)NCCc3ccccc3)ccc12,–,–,–,–,27.1!,–,–
COC(=O)[C@]12C[C@H](CC(=O)NCc3ccc(C)o3)C(=O)N(Cc3cccc4ccccc34)C1=C[C@H](C1CCCC1)O[C@@H]2C,–,–,–,–,–,–,·
c1ccc(OCc2nnc(SCc3nc4ccccc4[nH]3)n2-c2ccccc2)cc1,–,–,–,–,–,–,·
Cc1nc2ccc(NC(=O)c3cc(Cl)ccc3F)cc2c(=O)[nH]1,–,–,–,–,–,–,·
CCCCn1nnnc1C1(C)CCC(=O)N1CCc1ccc(O)cc1 (stereo not given),–,–,–,–,–,–,·
Cn1c(SCC(=O)Nc2ccccc2-c2ccccc2)nnc1-c1cnccn1,–,–,–,–,–,–,·
O=C(Nn1c(O)c(C=C2N=c3ccccc3=N2)sc1=S)c1cccc(Cl)c1,–,–,–,–,38.7,–,–
O=C(O)c1ccc2ncsc2c1,–,–,–,–,25,–,–
CCn1c(NCc2ccc3c(c2)OCO3)nc2ccccc21,–,–,–,–,–,–,·
CCCCOc1cccc(C(=O)NCCc2ccccc2-c2ccccc2CCC(=O)NCc2ccccc2)c1,–,–,–,–,–,–,·
CN1CCc2c(sc(/N=C/c3ccco3)c2C(N)=O)C1,–,–,–,–,25.3,–,–
c1ccc2c(C3=NNC(=NC4CC4)SC3)c[nH]c2c1,–,–,–,–,38,–,–
COC(=O)[C@]12C[C@H](CC(=O)N3CCCC3)C(=O)N(Cc3cccc4ccccc34)C1=C[C@H](C(C)C)O[C@@H]2C1CC1,–,–,–,–,–,–,·
CN(CCC#N)c1ccc(C=C(C#N)c2ccc(Br)cc2)cc1,–,–,–,–,–,–,·
SMILES,SIAE primary,TDP2 absorb,MBD2 inh,LEDGF integ inh,PRMT1 inh,UHRF1 MBD2 ctr,PRMT1 inh conf
Cc1nc2sc(C(c3ccco3)N3CCN(c4ccc(F)cc4)CC3)c(O)n2n1 (stereo not given),–,–,–,–,25.3,–,–
COc1ccc2c(c1)N=CN1CCc3c([nH]c4ccccc34)C3=NCC[C@@]321,–,–,–,–,–,–,·
Cc1ccsc1/C=C1\Oc2cc(O)ccc2C1=O,–,–,–,–,40,–,30
O=C(c1ccccc1)c1ccccc1N1C(=O)C=CC1=O,–,–,–,–,85,–,97
Cc1ccc(C(=O)Nn2c(O)c(C=C3N=c4ccccc4=N3)sc2=S)cc1,–,–,–,–,55.2,–,–
COc1ccccc1C(=O)NC1CCCCN(Cc2ccc(Cl)cc2)C1=O (stereo not given),–,–,–,–,–,–,·
CC(=O)NCCN=Cc1sc2ccccc2c1O,–,–,–,–,39.9,–,29.9
CC1=C(C(=O)Nc2ccccc2)C(c2ccc(O)cc2)N2C(=O)CSC2=N1 (stereo not given),–,–,–,–,25.7,–,29.4
O=C(O)Cc1c[nH]c2ccc(O)cc12,–,–,–,–,27.3,–,–
COc1ccccc1NCCC(=O)O,–,–,–,–,–,–,·
NS(=O)(=O)c1ccc(NC(=S)NC2CCCC2)cc1,–,–,–,–,34.3,–,–
O=C(COC(=O)c1cc(-c2ccco2)nc2ccccc12)NCc1ccc2c(c1)OCO2,–,–,–,–,35,–,–
Cc1ccc(CNS(=O)(=O)c2ccc(CN3C(=O)c4cccnc4C3=O)cc2)o1,–,–,–,–,26,–,–
Cc1cc(Br)ccc1OCCCN1CCC(C(O)(c2ccccc2)c2ccccc2)CC1,–,–,–,–,–,–,·
CC(C)CN1C(=O)C[C@]2(C(=O)N(C)c3ccc(NC(=O)c4cc(F)ccc4F)cc32)C1c1ccccc1 (stereo not given in full),–,–,–,–,–,–,·
CC(C)C[C@@H]1COc2cccc(N3CCCC3)c2S(=O)(=O)N1C,–,–,–,–,–,–,·
CC1OC(CC(=O)O)CC2=C1C(=O)c1c(O)cccc1C2=O (stereo not given),–,34,–,40,95,–,46
C/C(=N/NC(=O)CSc1nc2ccccc2n1C)c1ccc(O)cc1,–,–,–,–,–,–,·
Cc1ccc(S(=O)(=O)Oc2ccccc2/C=N/NC(N)=S)cc1,–,–,–,–,–,–,·
C=C(C)c1cccc(C(C)(C)NC(=O)Nc2ccc(OC)nc2)c1,–,–,–,–,25,–,–
CC1(NC(=O)c2ccc(C#Cc3cccc(F)c3)cn2)COC1,–,–,–,–,–,–,·
COc1ccc(C2OC(=O)c3ccccc3S2)cc1 (stereo not given),–,–,–,–,38.2,–,–
COC(=O)Nc1cc([N+](=O)[O-])ccc1OC,–,–,–,–,–,–,·
O=C(CCN1CCc2ccccc2CC1)c1ccc2c(c1)OCCO2,–,–,–,–,40,–,29
Cc1ccc(N2NC(=O)/C(=C/c3ccc(-c4ccc(Cl)c(C(=O)O)c4)o3)C2=O)cc1,–,–,–,–,–,–,·
CCCC(=O)N1CCC[C@]2(CC[C@@H](CCC#N)O2)C1,–,–,–,–,–,–,·
